Values after ≈ are worked out from the molar mass of the structure shown. Active and inactive are the calls of the source. No cut-off for these calls is given here. Peptide text beside a SMILES is read from it. * marks the point of attachment. Boc = CC(C)(C)OC(=O)*; NHBn = c1ccc(CN*)cc1

What is called IC50 is the concentration that gives 50% inhibition. What is called MIC is the lowest concentration found to suppress growth.

In one series the test system is KB. Briefly: Cytotoxicity against human KB cells assessed as cell viability after 48 hrs by neutral red uptake assay. It counts as cell-based. The method in brief: (§1)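 Neutral red uptake assay in human cancer lines SK-MEL, KB, BT-549 and SK-OV-3 and in noncancerous mammalian kidney cells VERO and LLC-PK1. The highest tested concentration was 10 μg/mL.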
The next series deals with Nakaseomyces glabratus. The series is described as follows: Antifungal activity against Candida glabrata by CLSI method. The series is classed as functional, organism-based.
A further series concerns SK-OV-3. The series is described as follows: Cytotoxicity against human SKOV3 cells assessed as cell viability after 48 hrs by neutral red uptake assay. The series is classed as cell-based. The note with it: sk-ov-3, 48 h. In outline: as §1
A short description of series [1]: Selectivity index, ratio of cytotoxicity for human BT549 cells to IC50 for Cryptococcus neoformans ATCC 90113. It counts as toxicity, cell-based, BT-549. The note with it: read-out: Selectivity Index.
The subject of a further series is Escherichia coli. The series is described as follows: Antibacterial activity against Escherichia coli ATCC 35218 after 16 to 20 hrs by CLSI method. The series is classed as functional, organism-based.
In a further series the test system is Aspergillus fumigatus. The series is described as follows: Antifungal activity against Aspergillus fumigatus by CLSI method. The series is classed as functional, organism-based.
In another series the test system is Vero. Briefly: Cytotoxicity against African green monkey Vero cells assessed as cell viability after 48 hrs by neutral red uptake assay. The series is classed as cell-based. The settings on record: chlorocebus sabaeus. In outline:
as §1

Series [2] in a line: Selectivity index, ratio of cytotoxicity for human SKOV3 cells to IC50 for Cryptococcus neoformans ATCC 90113. The series is classed as toxicity, cell-based, SK-OV-3. The settings on record: read-out: Selectivity Index.
Another series concerns BT-549. The series is described as follows: Cytotoxicity against human BT549 cells assessed as cell viability after 48 hrs by neutral red uptake assay. The series is classed as cell-based. The note with it: bt-549, 48 h. In outline:
as §1

In the next series the test system is Pichia kudriavzevii. Briefly: Antifungal activity against Candida krusei by CLSI method. It counts as functional, organism-based.
A further series relates to SK-MEL. Briefly: Cytotoxicity against human SK-MEL cells assessed as cell viability after 48 hrs by neutral red uptake assay. It counts as cell-based. The method in brief:
as §1

Series [3] deals with Cryptococcus neoformans. Briefly: Antifungal activity against Cryptococcus neoformans ATCC 90113 after 70 to 74 hrs by CLSI method. The settings on record: for IC50 / MIC: Cryptococcus neoformans, ATCC 90113. The series is classed as functional, organism-based. The method in brief: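 Growth inhibition of C. neoformans per the CLSI protocol. […] MIC is the lowest test concentration with no detectable growth. MFC is the lowest concentration killing 100% of the organism.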

Series [4] can be described thus: Retention time of the compound by reverse phase HPLC analysis. It counts as physicochemical. In outline:
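Reverse-phase HPLC on a C-18 column (25 cm × 4.6 mm, 5 μM) at 1 mL/min over 40 min. The gradient ran 85−5% with A = 0.1% TFA in H2O and B = 0.1% TFA in CH3CN. Detection was at 220 nm.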

The nature of series [5]: Selectivity index, ratio of cytotoxicity for human SK-MEL cells to IC50 for Cryptococcus neoformans ATCC 90113. The series is classed as toxicity, cell-based. The note with it: read-out: Selectivity Index.
The test system of another series is LLC-PK1. The series is described as follows: Cytotoxicity against pig LLC-PK1 cells assessed as cell viability after 48 hrs by neutral red uptake assay. It counts as cell-based, Sus scrofa. The note with it: llc-pk1, 48 h. In outline: as §1
Series [6] can be described thus: Selectivity index, ratio of cytotoxicity for human KB cells to IC50 for Cryptococcus neoformans ATCC 90113. The settings on record: read-out: Selectivity Index. The series is classed as toxicity, cell-based.
The next series concerns Candida albicans. Briefly: Antifungal activity against Candida albicans by CLSI method. It counts as functional, organism-based.
Series [7] is described as follows: Selectivity index, ratio of cytotoxicity for African green monkey Vero cells to IC50 for Cryptococcus neoformans ATCC 90113. It counts as toxicity, cell-based. The note with it: read-out: Selectivity Index.
The nature of series [8]: Selectivity index, ratio of cytotoxicity for pig LLC-PK1 cells to IC50 for Cryptococcus neoformans ATCC 90113. The series is classed as toxicity, cell-based. The note with it: read-out: Selectivity Index.
For series [9], the system named is Cryptococcus neoformans. The series is described as follows: Antifungal activity against Cryptococcus neoformans ATCC 90113 at 20 ug/ml after 70 to 74 hrs by CLSI method. It counts as functional, organism-based. In outline: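 C. neoformans screened per the CLSI protocol at the highest tested concentration of 20 μg/mL. Compounds showing no activity at this level were scored not active.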

For `COC(=O)[C@H](CCCNC(=N)N)NC(=O)[C@H](Cc1c[nH]c(-c2ccc(OC)cc2)n1)NC(=O)[C@H](CCCNC(=N)N)NC(=O)OC(C)(C)C`, the Activity in the series with KB, in the series with SK-OV-3, in the series on Vero, in the series on BT-549, with SK-MEL and in the series with LLC-PK1 was over 10 µg/mL each time. For the same molecule, the result in the series with Nakaseomyces glabratus, with Escherichia coli, in the series on Aspergillus fumigatus, in the series with Pichia kudriavzevii and in the series with Candida albicans was inactive. Further, the selectivity ratio in series [1], in series [2], in series [5], in series [6], in series [7] and in series [8] was over 2.5 throughout. The same molecule yielded an MFC100 in the series with Cryptococcus neoformans [3] of 5 µg/mL (≈ 7.27 µM). This molecule also registered an IC50 in the series on Cryptococcus neoformans [3] of 4.06 µg/mL (≈ 5.9 µM). The minimal inhibitory concentration (MIC) in the series with Cryptococcus neoformans [3] worked out at 5 µg/mL (≈ 7.27 µM). The Retention_time in series [4] is given as 13.59 min.

As for `CC(C)(C)OC(=O)N[C@@H](CCCNC(=N)N)C(=O)N[C@@H](Cc1c[nH]c(-c2ccccc2)n1)C(=O)N[C@@H](CCCNC(=N)N)C(=O)NCc1ccccc1`, the Activity in the series with KB, in the series on SK-OV-3, in the series on Vero, in the series on BT-549, with SK-MEL and in the series with LLC-PK1 was over 10 µg/mL each time. The result in the series with Nakaseomyces glabratus, in the series with Escherichia coli, in the series with Aspergillus fumigatus, in the series on Pichia kudriavzevii and in the series with Candida albicans was inactive. Besides, the selectivity ratio in [1], in [2], in [5], in [6], in [7] and in series [8] was over 14.9 throughout. The same molecule came in with an MFC100 in the series with Cryptococcus neoformans [3] of 1.25 µg/mL (≈ 1.71 µM). The molecule also had an IC50 in the series with Cryptococcus neoformans [3] of 0.67 µg/mL (≈ 0.914 µM). Inhibition of growth against Cryptococcus neoformans [3] (MIC) required 1.25 µg/mL (≈ 1.71 µM). Also, in series [4], the Retention_time amounted to 17.63 min.

For the molecule `CC(C)(C)OC(=O)N[C@@H](CCCNC(=N)N)C(=O)N[C@@H](Cc1c[nH]cn1)C(=O)N[C@@H](CCCNC(=N)N)C(=O)NCc1ccccc1` (Boc-Arg-His-Arg-NHBn), the Activity in the series on KB, in the series with SK-OV-3, in the series on Vero, in the series on BT-549, in the series on SK-MEL and in the series on LLC-PK1 was over 10 µg/mL in each case. Besides, the result with Nakaseomyces glabratus, with Escherichia coli, with Aspergillus fumigatus, in the series on Pichia kudriavzevii and in the series with Candida albicans was inactive. Besides, the selectivity ratio in series [1], in series [2], in series [5], in [6], in series [7] and in [8] was over 1.8 throughout. The MFC100 against Cryptococcus neoformans [3] was found to be 10 µg/mL (≈ 15.2 µM). For the same molecule, inhibition in the series on Cryptococcus neoformans [3] was half-maximal at 5.35 µg/mL (≈ 8.15 µM) (IC50). This molecule showed an MIC in the series with Cryptococcus neoformans [3] of 10 µg/mL (≈ 15.2 µM). Moreover, in [4], the Retention_time is on record as 16.41 min.

With `COC(=O)[C@H](CCCNC(=N)N)NC(=O)[C@H](Cc1c[nH]c(-c2ccc(C)cc2)n1)NC(=O)[C@@H](N)CCCNC(=N)N`, the Activity in the series with KB, with SK-OV-3, with Vero, in the series with BT-549, in the series on SK-MEL and in the series with LLC-PK1 was over 10 µg/mL in each case. In addition, the result in the series on Nakaseomyces glabratus, in the series on Escherichia coli, with Aspergillus fumigatus, with Cryptococcus neoformans [9], in the series with Pichia kudriavzevii and with Candida albicans was inactive. Also, the IC50 with Cryptococcus neoformans [3] was 19.7 µg/mL (≈ 34.5 µM).

With `Cc1ccc(-c2nc(C[C@H](NC(=O)[C@H](CCCNC(=N)N)NC(=O)OC(C)(C)C)C(=O)N[C@@H](CCCNC(=N)N)C(=O)NCc3ccccc3)c[nH]2)cc1`, the Activity with KB, in the series on SK-OV-3, in the series with Vero, in the series with BT-549, in the series on SK-MEL and with LLC-PK1 was over 10 µg/mL throughout. Moreover, the result in the series with Nakaseomyces glabratus, with Escherichia coli, with Aspergillus fumigatus, with Pichia kudriavzevii and in the series with Candida albicans was inactive. Besides, the selectivity ratio in series [1], in series [2], in series [5], in series [6], in series [7] and in series [8] was over 4.6 in each case. The MFC100 in the series on Cryptococcus neoformans [3] was 2.5 µg/mL (≈ 3.35 µM). The same molecule came in with a 50% inhibitory concentration (IC50) in the series on Cryptococcus neoformans [3] of 2.15 µg/mL (≈ 2.88 µM). 2.5 µg/mL (≈ 3.35 µM) was the least that counted as inhibitory against Cryptococcus neoformans [3] (MIC). The same molecule had a Retention_time in series [4] of 19.41 min.

Take `N=C(N)NCCC[C@H](NC(=O)[C@H](Cc1c[nH]cn1)NC(=O)[C@@H](N)CCCNC(=N)N)C(=O)NCc1ccccc1` (H-Arg-His-Arg-NHBn): the Activity in the series on KB, in the series with SK-OV-3, with Vero, in the series with BT-549, with SK-MEL and in the series on LLC-PK1 was over 10 µg/mL each time. Also, the result in the series on Nakaseomyces glabratus, with Escherichia coli, in the series with Aspergillus fumigatus, in the series with Cryptococcus neoformans [9], in the series on Pichia kudriavzevii and with Candida albicans was inactive.

Take `COC(=O)[C@H](CCCNC(=N)N)NC(=O)[C@H](Cc1c[nH]c(-c2ccc(-c3ccccc3)cc2)n1)NC(=O)[C@H](CCCNC(=N)N)NC(=O)OC(C)(C)C`: the Activity in the series on KB, in the series on SK-OV-3, in the series on Vero, in the series on BT-549, with SK-MEL and in the series on LLC-PK1 was over 10 µg/mL each time. Also, the outcome in the series on Nakaseomyces glabratus, with Escherichia coli, in the series with Aspergillus fumigatus, with Pichia kudriavzevii and in the series with Candida albicans was inactive. Also, the selectivity ratio in series [1], in series [2], in series [5], in series [6], in series [7] and in [8] was over 12.5 throughout. The MFC100 with Cryptococcus neoformans [3] is 1.25 µg/mL (≈ 1.7 µM). Also, the IC50 with Cryptococcus neoformans [3] amounted to 0.8 µg/mL (≈ 1.09 µM). In the series on Cryptococcus neoformans [3], this molecule yielded a minimum inhibitory concentration (MIC) of 1.25 µg/mL (≈ 1.7 µM). This molecule showed a Retention_time in series [4] of 18.64 min.

In the case of `COC(=O)[C@H](CCCNC(=N)N)NC(=O)[C@H](Cc1c[nH]c(-c2ccccc2)n1)NC(=O)[C@@H](N)CCCNC(=N)N`, the Activity with KB, with SK-OV-3, with Vero, in the series with BT-549, in the series on SK-MEL and in the series with LLC-PK1 was over 10 µg/mL in each case. The result with Nakaseomyces glabratus, in the series on Escherichia coli, in the series with Aspergillus fumigatus, in the series with Cryptococcus neoformans [9], in the series on Pichia kudriavzevii and in the series with Candida albicans was inactive.
